Laboratory results reported in PMC3946399 (Molecular pharmaceutics, 2013).
Read-outs that look alike come from different tables or passages of the source. Each block holds one molecule with its values, some of them ahead of it.

Experiments:
SERCA [1] = assay: Evaluation of synergy in SERCA ATPase assay; type: biochemical, rabbit
HL60/MX2 cells [2] = assay: cells; type: cell-based
HL60/MX2 cells [3] = type: cell-based; details: ratio of IC50 in HL60 and HL60/MX2
SERCA [4] = details: cited from earlier work
SERCA1a = SERCA1a (Oryctolagus cuniculus, UniProt P04191); type: biochemical, rabbit; details: for pKATP(reg) / pKATP(cat): pCa 5.4; for pKATP(reg): control 3.30 ± 0.08; for pKATP(cat): control 4.99 ± 0.07
In short: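 Ca2+-dependent ATPase activity was measured in light SR vesicles from fast-twitch skeletal muscle of New Zealand white rabbits, using an NADH-linked coupled assay. Buffer was 5 mM MgCl2, 100 mM KCl, 1 mM EGTA (free Ca2+ set by EGTA buffering), 0.4 mM NADH, 10 IU/mL LDH, 10 IU/mL PK, 7 ug/mL A23187, 50 mM MOPS pH 7.0. Compounds were added in 1% DMSO final. Runs were at 37 °C in duplicate or triplicate, and rates were taken from A340 decay.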

[5] = in combination with (−)-CXL017 at fixed molar ratio, CI<0.9 synergy

Sequence of SERCA1a (P04191 1-994 isoform P04191-2): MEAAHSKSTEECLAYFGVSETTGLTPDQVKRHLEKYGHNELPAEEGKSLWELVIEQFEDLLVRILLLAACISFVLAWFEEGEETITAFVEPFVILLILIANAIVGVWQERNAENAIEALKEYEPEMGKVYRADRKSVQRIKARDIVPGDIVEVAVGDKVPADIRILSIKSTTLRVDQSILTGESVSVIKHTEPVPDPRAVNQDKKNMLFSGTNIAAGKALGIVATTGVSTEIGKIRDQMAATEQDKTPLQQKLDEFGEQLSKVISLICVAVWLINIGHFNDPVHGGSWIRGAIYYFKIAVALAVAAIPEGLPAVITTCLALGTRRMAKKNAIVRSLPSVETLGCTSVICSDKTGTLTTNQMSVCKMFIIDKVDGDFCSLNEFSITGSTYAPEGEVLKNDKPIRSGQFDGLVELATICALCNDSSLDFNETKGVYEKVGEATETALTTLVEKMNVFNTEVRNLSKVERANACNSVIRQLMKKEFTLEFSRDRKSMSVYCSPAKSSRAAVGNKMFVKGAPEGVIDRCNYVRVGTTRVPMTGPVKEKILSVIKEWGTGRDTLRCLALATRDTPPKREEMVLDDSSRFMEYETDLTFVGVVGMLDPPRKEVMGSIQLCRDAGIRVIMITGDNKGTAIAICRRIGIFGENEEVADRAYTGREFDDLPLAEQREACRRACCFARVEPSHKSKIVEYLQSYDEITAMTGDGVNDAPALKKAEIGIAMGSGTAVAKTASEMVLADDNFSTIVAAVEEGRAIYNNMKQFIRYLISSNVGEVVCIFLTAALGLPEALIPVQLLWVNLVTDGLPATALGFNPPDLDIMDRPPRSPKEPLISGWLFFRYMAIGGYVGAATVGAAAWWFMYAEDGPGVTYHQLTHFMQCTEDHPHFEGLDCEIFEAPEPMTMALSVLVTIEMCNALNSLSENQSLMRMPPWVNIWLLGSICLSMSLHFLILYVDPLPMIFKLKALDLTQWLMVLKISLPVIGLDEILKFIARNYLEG

SMILES: CCOC(=O)CC1C(C(=O)OCC)=C(N)Oc2ccc(-c3cc(OC)cc(OC)c3)cc21 (single isomer, unassigned; (-)) [(−)-CXL017]
combination index (CI) (SERCA [1]; (−)-CXL017 with each of the known SERCA inhibitors (TG, CPA, BHQ)): < 0.9
cell viability (HL60/MX2 cells [2]; 6.25 µM): 47%

SMILES: CC(C)(C)c1cc(O)c(C(C)(C)C)cc1O [BHQ, 2,5-di-tert-butylhydroquinone]
combination index (CI) (SERCA [1]; [5]): 0.15–0.25
selectivity for resistant cell line (HL60/MX2 over HL60) (HL60/MX2 cells [3]): 7.7 fold
dissociation constant (SERCA [4]): submicromolar

SMILES: CC(=O)C1=C(O)[C@@H]2[C@H]3c4c[nH]c5cccc(c45)C[C@H]3C(C)(C)N2C1=O [CPA, cyclopiazonic acid]
combination index (CI) (SERCA [1]; [5]): 0.35–0.45
selectivity for resistant cell line (HL60/MX2 over HL60) (HL60/MX2 cells [3]): 17 fold
dissociation constant (SERCA [4]): submicromolar

IC50 (SERCA1a): 25 ± 1 µM
pKATP(reg) (SERCA1a; 10 μM CXL017, varied ATP): 2.96 ± 0.07
pKATP(cat) (SERCA1a; 10 μM CXL017, varied ATP): 3.92 ± 0.02
pKATP(reg) (SERCA1a; 30 μM CXL017, varied ATP): 2.6 ± 0.1
pKATP(cat) (SERCA1a; 30 μM CXL017, varied ATP): 3.99 ± 0.02
effect on apparent Ca2+ affinity (pKCa) (SERCA1a; 10 or 30 μM CXL017): no significant effect
change in Vmax at catalytic and regulatory ATP sites (SERCA1a; 10 or 30 μM CXL017, varied ATP, two-site model): no significant change
SMILES: CCOC(=O)CC1C(C(=O)OCC)=C(N)Oc2ccc(-c3cc(OC)cc(OC)c3)cc21 (stereo not shown) [CXL017, Ethyl 2-amino-6-(3,5-dimethoxyphenyl)-4-(2-ethoxy-2-oxoethyl)-4H-chromene-3-carboxylate]

SMILES: C/C=C(/C)C(=O)O[C@H]1C(C)=C2[C@H]([C@@H]1OC(=O)CCCCCCC)[C@@](C)(OC(C)=O)C[C@H](OC(=O)CCC)[C@@]1(O)[C@H]2OC(=O)[C@@]1(C)O [TG, thapsigargin]
combination index (CI) (SERCA [1]; [5]): 0.4–0.65
selectivity for resistant cell line (HL60/MX2 over HL60) (HL60/MX2 cells [3]): 400 fold
viability at 0.009375 µM (HL60/MX2 cells [2]; Homo sapiens, HL60/MX2, read-out: cell viability): 43%
dissociation constant (SERCA [4]): submicromolar
